Measured values from ChEMBL document CHEMBL1157200, “Carboxymethylated pyridoindole antioxidants as aldose reductase inhibitors: Synthesis, activity, partitioning, and molecular modeling” (Bioorg Med Chem, 2008).

How the values were obtained:
[1] = Inhibition of Wistar rat kidney aldose reductase 1
Method in brief: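 ALR1 partially purified from male Wistar rat kidney by ammonium sulfate fractionation and DEAE treatment. NADPH consumption followed at 340 nm with 20 mM D-glucuronate and 0.12 mM NADPH in 0.1 M phosphate pH 7.2 at 37 °C; inhibitor also in blank. IC50 from linear part of semilog curves, ≥4 concentrations spanning 25–75% inhibition.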

[2] = target: T1, Aldo-keto reductase family 1 member B1 (Rattus norvegicus, UniProt P07943); experiment: Inhibition of Wistar rat lens aldose reductase 2 using D,L-glyceraldehyde as substrate
Method in brief: (§1)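 Kinetic mode of rat lens ALR2 inhibition from double-reciprocal plots of initial velocity, with D,L-glyceraldehyde or NADPH concentration varied, with or without inhibitor (e.g. 20 µM); NADPH consumption read at 340 nm. Kinetic parameters given as mean ± SD of at least three experiments.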

[3] = target: T1, Aldo-keto reductase family 1 member B1; experiment: Inhibition of Wistar rat lens aldose reductase 2 using NADPH as substrate; method in brief: as §1
[4] = target: T1, Aldo-keto reductase family 1 member B1; experiment: Inhibition of Wistar rat lens aldose reductase 2
Method in brief: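 Lens ALR2 partially purified from male Wistar rats (8–9 weeks). Reaction: 4.67 mM D,L-glyceraldehyde, 0.11 mM NADPH, 0.067 M phosphate pH 6.2; started with substrate, NADPH loss at 340 nm read 4 min after 1 min lag at 30 °C. Blank lacks substrate and includes inhibitor. IC50 from semilog curves, ≥4 concentrations giving 25–75% inhibition.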

[5] = Lipophilicity in 1-octanol/phosphate buffer at pH 7.4 assessed as distribution ratio by shake flask method; format: physicochemical; settings: octanol/water
Method in brief: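 Shake-flask method at room temperature with mutually saturated phases: compound 100 µM final in 0.1 M phosphate buffer pH 7.4 containing 0.15 M KCl, shaken with 1-octanol for 3 h. Phases separated by 1 h centrifugation; both measured by UV spectrophotometry. D is organic/aqueous total concentration; mean ± SD of ≥3 experiments.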

[6] = Dissociation constant, acidic pKa of compound; format: physicochemical
Method in brief: (§2)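 Potentiometric titration with glass/saturated calomel electrodes: compound about 2 mM in water, acidified with 0.1 M HCl to pH about 1.8, titrated with 0.1 M NaOH at 22 °C ± 1 °C, ionic strength held at 0.1 M with KCl.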

[7] = Dissociation constant, basic pKa of compound; format: physicochemical; method in brief: as §2
[8] = Antioxidant activity assessed as inhibition of AAPH-induced peroxidation of DOPC liposome after 80 mins by thiocyanate method; format: functional
Method in brief: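 DOPC unilamellar liposomes (0.8 mM final) in 20 mM phosphate buffer pH 7.4 with AAPH initiator (10 mM final) and varying test concentrations at 50 °C. Aliquots extracted with ice-cold CHCl3/MeOH (2:1) containing BHT; lipid hydroperoxides measured by thiocyanate method, absorbance at 500 nm. IC50 taken at 80 min.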

| SMILES | IC50 [1] [µM] | Ki [2] [µM] | Ki [3] [µM] | IC50 [4] [µM] | D [5] | pKa [6] | pKa [7] | IC50 [8] [µM] |
| --- | --- | --- | --- | --- | --- | --- | --- | --- |
| O=C([O-])Cc1ccc2[nH]c3c(c2c1)CN(CCc1ccccc1)CC3.[K+] | 603 | 17.7 | 10.5 | 16.7 | 0.51 |  |  |  |
| CN1CCc2[nH]c3ccc(CC(=O)[O-])cc3c2C1.[K+] | 3080 |  |  | 54 | 0.13 |  |  |  |
| O=C([O-])Cc1ccc2[nH]c3c(c2c1)CN(Cc1ccccc1)CC3.[K+] | 328 | 17.9 | 11 | 18.2 | 0.35 | 4.34 | 8.65 |  |
| CN1CC[C@@H]2Nc3ccc(CC(=O)[O-])cc3[C@@H]2C1.[K+] (racemic) |  |  |  | 381 | < 0.1 |  |  |  |
| O=C([O-])Cc1ccc2c(c1)[C@@H]1CN(Cc3ccccc3)CC[C@@H]1N2.[Na+] (racemic) | > 3000 |  |  | 266 | 0.2 |  |  | 75.6 |
| Cc1ccc2[nH]c3c(c2c1)CN(C)CC3 [DEHYDROSTOBADINE] |  |  |  | > 1000 | 6 |  |  | 72.7 |
| Cc1ccc2c(c1)[C@H]1CN(C)CC[C@H]1N2 [STOBADINE] |  |  |  | > 1000 | 2.5 |  |  | 25.3 |
| Cc1c(C)c2c(c(C)c1O)CCC(C)(C(=O)O)O2 (stereo not given) [TROLOX] |  |  |  |  |  |  |  | 93.5 |
| CCCC(CCC)C(=O)O [VALPROIC ACID] | 56.1 |  |  |  |  |  |  |  |
| O=C(O)Cc1nn(Cc2nc3cc(C(F)(F)F)ccc3s2)c(=O)c2ccccc12 [ZOPOLRESTAT] |  |  |  | 0.005 |  |  |  |  |
